Cneo AK release = Cryptococcus neoformans lysis via adenylate kinase release | C. neoformans lysis, adenylate kinase release luminescence, 4 h; normalised: neutral wells 0, clomiphene wells 100 | lysis activity, % at 15 µM | 360,000 tested, 0.2% active | AID 651654;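 active = mean lysis activity across replicates of at least 80%, whatever share of replicates individually reach that level; inactive = mean lysis activity below 80%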
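read-out = cell lysis signal | test system = log-phase Cryptococcus neoformans yeast cells | input = cells at 5 × 10^6 per mL | medium = fresh YPD growth medium | signal = luminescent adenylate kinase detection reagent | timing = 4 h at 37 °C static, read 1 h later | dosing = single dose | controls = Clomiphene as positive lysis control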
Statin myotox sup = suppressors of simvastatin-induced myotoxicity in C2C12 myotubes. 330,000 tested, 0.78% active. AID 602340. rescue of ATP level, % at 7.49 µM. ATP luminescence, 48 h; scaled: DMSO 0, geranylgeraniol control 100;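 active = mean ATP rescue above about 67%, or every replicate alone reaching that limit, limit read from the data, passing the limit was not always enough; inconclusive = no clear call, values can overlap the other calls; inactive = mean under the limit and some replicate under it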;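 note: myotubes were challenged with 10 µM simvastatin during compound exposure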
DENV2 CPE rescue = DENV2-induced cell death inhibition; DENV2-infected cells, cytopathic effect rescue, plate reader; CPE inhibition, % at 9.99 µM; 350,000 tested, 1.7% active; in the data active = CPE inhibition above about 20%, passing the limit was not always enough; inconclusive = no clear call, values can overlap the other calls; tested in BHK-21 cells;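 note: 0% = median of neutral control wells and 100% = median of positive control wells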
Xi reactivation = reactivates the inactive X chromosome in mouse fibroblasts. XiGFP mouse fibroblasts, % GFP-positive cells imaging, 3 d; cells co-treated with 5-aza-dC sensitizer; scaled so ellipticine positive control = 100%. activation, % at 7.58 µM. 360,000 tested, 0.055% active. AID 743238;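 active = mean normalized replicate activation at least 10% and every replicate at or above 10%; inconclusive = only one of the two criteria met; inactive = mean below 10% and not all replicates reach 10%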;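 note: 0% = median of on-plate neutral control wells and 100% = ellipticine 6 µM median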
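Material: SV40-immortalized XiGFP fibroblast cells, line 68-5-11 | Buffer or medium: DMEM containing 5-aza-dC | Dosing: One concentration, pinned | Times: 3 d treatment, 15 min room-temperature fixation | Controls: Ellipticine 6 µM positive control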
An asterisk follows results filed as active; ? = inconclusive; · = no result given. Compounds with a hit are over-represented: about 2.1% of the library has one in this group of screens.

SMILES	Cneo AK release	Statin myotox sup	DENV2 CPE rescue	Xi reactivation
Cc1cc(OC(C)C(=O)NCCCN2CCOCC2)ccc1Cl (stereo unspecified)	10	-12	-1	0
CO[C@@H]1CN(C)C(=O)c2cc(NC(C)=O)ccc2OC[C@H](C)N(C(=O)C2CCCCC2)C[C@@H]1C	4	-3	-3	-1
COc1ccc(S(=O)(=O)Nc2ccc3c(c2)C(=O)N([C@@H](C)CO)C[C@@H](C)[C@@H](CN(C)Cc2ccc(C(=O)O)cc2)OCCCC[C@H](C)O3)cc1	49	·	26*	3
Nc1nc(CSc2nnnn2-c2ccccc2)nc(N2CCCc3ccccc32)n1	-1	115*	·	·
CCCC#Cc1ccc([C@H]2[C@@H](CO)N3CCCCN(Cc4cncnc4)C[C@@H]23)cc1	0	·	14	1
COC(=O)[C@H](CC(C)C)NC(=O)CC[C@H]1O[C@@H](n2cc(C)c(=O)[nH]c2=O)C[C@@H]1O	1	2	70*	0
O=C(CN1CCOCC1)N[C@H]1CC[C@H](CCNC(=O)C2CCCC2)O[C@@H]1CO	58	-3	9	0
COc1ccc(S(=O)(=O)Nc2ccc3c(c2)C(=O)N([C@@H](C)CO)C[C@H](C)[C@@H](CN(C)CC2CC2)O3)cc1	·	·	-5	-1
CCC(=O)Nc1ccc2c(c1)C(=O)N(C)C[C@@H](OC)[C@H](C)CN(C(=O)CC1CC1)[C@@H](C)CO2	0	6	-2	0
N#C[C@H]1[C@@H](c2ccccc2C2=CCCC2)[C@@H](CO)N1C(=O)C1CCC1	·	·	37*	0
Cc1ccccc1-c1cnc2c(c1)C(=O)N([C@H](C)CO)C[C@H](C)[C@H](CN(C)Cc1cccnc1)O2	5	-34	18	1
O=C(c1cccc(F)c1)N1CCCCN2[C@H](CO)[C@@H](c3ccc(-c4ccncc4)cc3)[C@H]2C1	-1	·	-4	0
O=C(C[C@@H]1C[C@@H]2c3cc(NC(=O)C4CCC4)ccc3O[C@@H]2[C@@H](CO)O1)NCc1cccc(F)c1	2	-7	-2	0
Cc1ccc(NC(=O)COC(=O)CNC(=O)C2CCCCC2)cc1S(=O)(=O)N(C)C	-6	-1	-4	0
CO[C@@H]1CN(C)C(=O)c2ccc(NC(=O)C3CCCC3)cc2OC[C@H](C)N(CC2CC2)C[C@@H]1C	40	4	-2	0
O=c1[nH]c(=O)n(C2OC(CO)C(O)C(O)C2O)cc1F (stereo unspecified)	·	·	68*	·
COc1ccc(-c2ccc([C@H]3[C@H]4CN(C(=O)NC(C)C)CCCCN4[C@H]3CO)cc2)cc1	1	10	·	0
C[C@@H]1CCCCO[C@H](CN(C)CC2CCCCC2)[C@H](C)CN([C@H](C)CO)C(=O)c2cc(NC(=O)Nc3ccc4c(c3)OCO4)ccc2O1	0	1	1	0
CCOC(=O)C(C)Sc1nc2c(cnn2-c2ccc(C)cc2)c(=O)[nH]1 (stereo unspecified)	1	97*	·	·
CNC[C@H]1OCCCC[C@@H](C)Oc2ccc(NS(=O)(=O)c3cn(C)cn3)cc2C(=O)N([C@@H](C)CO)C[C@H]1C	5	·	64*	0
O=C(N[C@@H]1CC[C@@H](CCNS(=O)(=O)c2ccc(Cl)cc2)O[C@@H]1CO)c1ccccn1	-8	3	?	1
Cc1ccc(S(=O)(=O)Nc2ccc3c(c2)C(=O)N([C@@H](C)CO)C[C@H](C)[C@@H](CN(C)S(C)(=O)=O)OCCCC[C@@H](C)O3)cc1	1	·	26*	0
Cc1ccc2c(c1)Sc1ccccc1CC2=O	1	83*	·	·
CCOC(=O)c1ccc(S(=O)(=O)N2CCC(C(=O)OCC)CC2)cc1	-1	-2	·	·
O=C(Nc1ccc2c(c1)OCCO2)c1ccccc1	-3	-19	·	·
SMILES	Cneo AK release	Statin myotox sup	DENV2 CPE rescue	Xi reactivation
CO[C@H]1CN(C)C(=O)c2cc(NC(=O)C3CCCCC3)ccc2OC[C@@H](C)N(C(=O)c2ccccc2)C[C@@H]1C	-3	-13	-3	0
CCCNC(=O)N1CC2(C1)CN(C(=O)CC1CC1)[C@H](CO)c1c2c2ccc(OC)cc2n1C	·	·	1	0
CCNC(=O)C[C@H]1CC[C@@H]2[C@H](COC[C@H](O)CN2C(=O)Nc2ccc(Cl)c(Cl)c2)O1	-13	-6	-8	0
CCOP(=O)(OCC)c1nc(-c2cccc3ccccc23)oc1NCCc1ccc(OC)cc1	1	92*	-10	0
C[C@H]1CN([C@@H](C)CO)C(=O)c2cccc(NC(=O)c3cnccn3)c2O[C@@H]1CN(C)S(=O)(=O)c1ccccc1	·	12	·	0
COc1ccc(NC(=O)Nc2ccc3c(c2)C(=O)N([C@H](C)CO)C[C@H](C)[C@@H](CN(C)Cc2ccc(Oc4ccccc4)cc2)O3)cc1	39	16	-8	0
O=C(c1ccccc1)N1CC[C@@H]2[C@H]1c1cc(-c3ccccc3F)ccc1N[C@@H]2CO	6	37	-4	0
CSCC[C@H](NC(=O)OC(C)(C)C)C(=O)N1CCC(C(=O)N[C@@H](C)C(=O)NCc2ccc(F)cc2)CC1	1	-7	36*	·
ClCCCc1cn(C[C@H]2CC[C@@H]([C@@H]3CC[C@H](Cn4cc(CCCCl)nn4)O3)O2)nn1	2	-4	22*	0
CCNC(=O)Nc1ccc2c(c1)C(=O)N(C)[C@H]1CC[C@@H](CC(=O)NC3CCCCC3)O[C@@H]1CO2	-2	13	27*	0
CS(=O)(=O)N1CCc2cc(C(=O)N3CCOCC3)ccc21	1	98*	·	·
CN1C(=O)c2cc(NC(=O)Cc3cccs3)ccc2OC[C@H]2O[C@H](CC(=O)NCC3CC3)CC[C@@H]21	-2	3	-9	0
CC(OC(=O)c1ccc2c(=O)n3c(nc2c1)CCC3)C(=O)NC1CCCCC1C (stereo unspecified)	0	·	33*	0
COc1ccc(S(=O)(=O)Nc2cccc3c2O[C@@H](CN(C)C)[C@@H](C)CN([C@H](C)CO)C3=O)cc1	0	-12	8	-1
COc1cccc(S(=O)(=O)NCc2ccc(C(=O)Nc3ccc(C)cc3)cc2)c1	-6	95*	·	·
C[C@@H]1CCCCO[C@H](CN(C)C(=O)Nc2ccc(C(F)(F)F)cc2)[C@@H](C)CN([C@H](C)CO)C(=O)c2cc(NS(=O)(=O)c3ccc(F)cc3)ccc2O1	4	·	21*	0
C[C@@H]1CN([C@@H](C)CO)C(=O)c2cccc(NC(=O)Nc3ccccc3)c2O[C@H]1CN(C)Cc1ccc(C(=O)Nc2ccccc2N)cc1	-1	69*	1	-1
CCN(CC)c1ccc2cc(-c3nc(-c4ccc(OC)cc4)cs3)c(=O)oc2c1	·	·	-6	115*
C[C@H](CO)N1C[C@H](C)[C@@H](CN(C)C(=O)Nc2ccc(F)cc2)Oc2c(NS(C)(=O)=O)cccc2C1=O	1	-3	2	-1

High-throughput results: PubChem, Broad Institute
